# Assay results gathered from unrelated publications.
# Each line is one published result; the experiments were not run side by side.
# Organism: Pseudomonas aeruginosa
# Observed: microbial growth
SMILES,test,test system,setting,MIC
Cc1ccc(C)n1-c1ccc(C(=O)NNC=O)cc1,broth dilution,ATCC10145,18 h,125 µg/mL
CCCCCCC#Cc1cncc(-c2nnc(SCc3ccc([N+](=O)[O-])o3)n2C2CC2)c1,,,,≥ 20 µg/mL
CC1=NN(CNC(=O)c2ccccn2)C(=O)C1=NNn1c(-c2ccccc2)nc2ccccc2c1=O,broth dilution,,24 h,52 µM
CCCCCCC/C=C/C(=O)N1C(=O)/C(=C(\O)c2ccc(O)cc2)C(=O)C1CC(C)C (stereo not shown),,PA01,,> 200 µg/mL
Clc1cccc(NCc2ccc(Oc3ccccn3)cc2)c1,,,,> 50 µg/mL
CC(C)Oc1c(NC(=O)c2ccc(NC(=O)[C@H](CC(N)=O)NC(=O)c3cccc(NC(=O)c4ccc(C#N)cc4)c3)cc2)ccc(C(=O)Nc2ccc(C(=O)O)cc2)c1O,,PA14,,> 64 µg/mL
COc1c(C)c(OC(=O)c2ccc(C)cc2)c(C)c(O)c1C(=O)/C=C/c1ccccc1,broth dilution,ATCC27853,,5000 µg/mL
CNC(=O)c1cc(Oc2ccc(NC(=O)Nc3ccc(Cl)c(C(F)(F)F)c3)cc2)ccn1,,DSM19882,,> 100 µM
CC(C)Oc1c(NC(=O)c2ccc(NC(=O)[C@H](CC(N)=O)NC(=O)c3ccc(NC(=O)c4ccccc4)cc3)cc2)ccc(C(=O)Nc2ccc(C(=O)O)cc2)c1O,,PA14,,> 64 µg/mL
Cc1ccc(C)n1-c1ccc(-c2nnc(-c3ccc(Br)cc3)[nH]2)cc1,broth dilution,ATCC10145,18 h,125 µg/mL
CN[C@H](CC(C)C)C(=O)N[C@H]1C(=O)N[C@@H](CC(N)=O)C(=O)N[C@H]2C(=O)N[C@H]3C(=O)N[C@H](C(=O)N[C@H](C(=O)O)c4cc(O)cc(O)c4-c4cc3ccc4O)[C@H](O)c3ccc(c(Cl)c3)Oc3cc2cc(c3O[C@@H]2O[C@H](CO)[C@@H](O)[C@H](O)[C@H]2O[C@H]2C[C@](C)(N)[C@H](O)[C@H](C)O2)Oc2ccc(cc2Cl)[C@H]1O,broth dilution,ATCC27853,18 h,> 32 µg/mL
CC1(C)SC2C(NC(=O)C(NC(=O)C3=C(O)C4CCCN4C3=O)c3ccccc3)C(=O)N2C1C(=O)O (stereo not shown),,,,50 µg/mL
CC(C)Oc1c(NC(=O)c2ccc(NC(=O)[C@H](CC(N)=O)NC(=O)c3ccc(NC(=O)c4ccc(C#N)c(Cl)c4)cc3)cc2)ccc(C(=O)Nc2ccc(C(=O)O)cc2)c1O,,PA14,,> 64 µg/mL
COc1c(C)c(O)c(C)c(O)c1C(=O)/C=C/c1ccccc1,broth dilution,ATCC27853,,1250 µg/mL
CC(C)CNc1nc(Cl)c2c(c1O)C(=O)C1=C(O)[C@]3(O)C(=O)C(C(N)=O)=C(O)[C@@H](N(C)C)[C@@H]3C[C@@H]1C2.Cl.Cl.Cl,broth dilution,ATCC27853,,> 32 µg/mL
CO[C@@H](C(N)=O)[C@H](NC(=O)c1ccc(NC(=O)c2ccc(C#N)cc2)cc1)C(=O)Nc1ccc(C(=O)Nc2ccc(C(=O)Nc3ccc(C(=O)O)cc3)c(O)c2OC(C)C)cc1,,PA14,,0.5 µg/mL
CN(C)[C@@H]1C(O)=C(C(N)=O)C(=O)[C@@]2(O)C(O)=C3C(=O)c4c(O)c(-c5ccccc5)nc(Cl)c4C[C@H]3C[C@@H]12.Cl,broth dilution,ATCC27853,,> 32 µg/mL
Clc1ccc(-c2nc3ccccc3n2Cc2ccccc2)cc1Cl,broth dilution,ATCC27853,,256 µg/mL
CC1(C)SC2C(NC(=O)C(NC(=O)C3=C(O)C(Cc4ccc(O)cc4)NC3=O)c3ccccc3)C(=O)N2C1C(=O)O (stereo not shown),,,,25 µg/mL
C[C@H]1COc2c(N3CCN(C)CC3)c(F)cc3c(=O)c(C(=O)O)cn1c23,broth dilution,,,138 µM
O=c1cc(-c2ccccc2)oc2cc(O)cc(O)c12,broth dilution,PAO1,,128 µg/mL
O=[N+]([O-])c1ccc(-c2nc3ccccc3n2Cc2ccccc2)cc1,broth dilution,ATCC27853,,128 µg/mL
Cc1cc(C#N)ccc1C(=O)Nc1ccc(C(=O)N[C@@H](CC(N)=O)C(=O)Nc2ccc(C(=O)Nc3ccc(C(=O)Nc4ccc(C(=O)O)cc4)c(O)c3OC(C)C)cc2)cc1,,PA14,,8 µg/mL
COc1c(C)c(OCc2ccccc2)c(C)c(O)c1C(=O)/C=C/c1ccccc1,broth dilution,ATCC27853,,5000 µg/mL
CN(C)c1ccc(-c2ccc3cc4c(c(O)c3c2)C(=O)C2=C(O)[C@]3(O)C(=O)C(C(N)=O)=C(O)[C@@H](N(C)C)[C@@H]3C[C@@H]2C4)cc1,broth dilution,ATCC27853,,32 µg/mL
C[C@H]1COc2c(N3CCN(C)CC3)c(F)cc3c(=O)c(C(=O)O)cn1c23,agar dilution,ATCC27,,1 µg/mL
O=C(Nc1ccc(F)c(Cl)c1)c1cc(Cl)ccc1O,broth dilution,ATCC27853,,> 64 µg/mL
CC(C)Oc1c(NC(=O)c2ccc(NC(=O)[C@H](CC(N)=O)NC(=O)c3ccc(NC(=O)c4ccc(C#N)cc4)cc3)cc2)ccc(C(=O)Nc2ccc(C(=O)O)cc2)c1O,,PA14,,2 µg/mL
CC1=NN(CNc2c(O)c(S(=O)(=O)O)cc3ccccc23)C(=O)C1=NNn1c(-c2ccccc2)nc2ccccc2c1=O,broth dilution,,24 h,41.8 µM
CN(C)[C@@H]1C(O)=C(C(N)=O)C(=O)[C@@]2(O)C(O)=C3C(=O)c4c(O)cnc(Cl)c4C[C@H]3C[C@@H]12.Cl,broth dilution,ATCC27853,,> 32 µg/mL
COc1c(C(=O)Nc2ccc(C(=O)O)cc2)ccc2nc(-c3cc(NC(=O)C(CC(N)=O)NC(=O)c4ccc(NC(=O)c5ccc(C#N)cc5)cc4)cn3C)[nH]c12 (stereo not shown),,PA14,,> 64 µg/mL
CC(=O)NC1CN(Cc2ccc3cc4c(c(O)c3c2)C(=O)C2=C(O)[C@]3(O)C(=O)C(C(N)=O)=C(O)[C@@H](N(C)C)[C@@H]3C[C@@H]2C4)C1,broth dilution,ATCC27853,,32 µg/mL
O=C(CCc1ccc(O)c(O)c1)NCCCCCCCC[P+](c1ccccc1)(c1ccccc1)c1ccccc1.[Br-],broth dilution,ATCC27853,18 h,> 32 µg/mL
Clc1ccc(NCc2ccc(Oc3ccccn3)cc2)cc1,,,,> 25 µg/mL
CN(C)[C@@H]1C(O)=C(C(N)=O)C(=O)[C@@]2(O)C(O)=C3C(=O)c4c(O)cnc(-c5ccccc5)c4C[C@H]3C[C@@H]12.Cl.Cl,broth dilution,ATCC27853,,> 32 µg/mL
CC(C)Oc1c(NC(=O)c2ccc(NC(=O)[C@H](CC(N)=O)NC(=O)c3ccc(NC(=O)c4ccc(F)cc4)cc3)cc2)ccc(C(=O)Nc2ccc(C(=O)O)cc2)c1O,,PA14,,> 64 µg/mL
CCCCCCC/C=C/C(=O)N1C(=O)/C(=C(\O)c2ccccc2)C(=O)C1CC(C)C (stereo not shown),,PA01,,> 200 µg/mL
